Measurements of several laboratories.
EDNRB: Endothelin receptor type B (EDNRB, Homo sapiens, UniProt P24530)
MMP9 Q279R: Matrix metalloproteinase-9 (MMP9, Homo sapiens, UniProt P14780, Q279R)
MAOB: Amine oxidase [flavin-containing] B (MAOB, Homo sapiens, UniProt P27338)
CTSV: Cathepsin L2 (CTSV, Homo sapiens, UniProt O60911)

CC(C)N1CCC[C@H]1CNC(=O)c1cn(C2CCCC2)c(=O)c2c1c1ccccc1n2C — inhibition (EDNRB; ligand displacement; radioligand; 10 µM): 3%
N=C(N)c1ccc2cc(OC(=O)c3ccc(N=C(N)N)cc3)ccc2c1 — inhibition (MMP9 Q279R; enzyme activity; inhibitor; 10 µM): 11%
COCc1c(-c2cc3cc(C)cc(OC)c3s2)c2c(N)ncnn2c1CN1CCNC(=O)C1 — inhibition (MAOB; enzyme activity; inhibitor; 10 µM): 5%
CN1CCN(CCCOc2ccc3occc(=O)c3c2)CC1 — inhibition (MAOB; enzyme activity; inhibitor; fluorescence; 10 µM): 20%
CN(CCN1CCC(OC(=O)Nc2ccccc2-c2ccccc2)CC1)C(=O)c1ccc(CN2CCC(C(N)=O)CC2)cc1 — inhibition (EDNRB; ligand displacement; radioligand; 1 µM): 11%
O=C(Nc1cccnn1)N1CCN([C@@H]2CCOc3cc(C(F)(F)F)ccc32)CC1 — inhibition (EDNRB; cell-free assay; 20 µM): -5%
C[C@@H]1CCCN1CCCCOc1ccc2occc(=O)c2c1 — inhibition (MAOB; enzyme activity; inhibitor; fluorescence; 10 µM): 28%
COc1cc(Nc2ncc(F)c(Nc3ccc4c(n3)NC(=O)C(C)(C)O4)n2)cc(OC)c1OC — inhibition (Phosphatidylinositol 3-kinase C2 domain-containing subunit gamma (PIK3C2G, Homo sapiens, UniProt O75747); binding; competition with immobilised ligand; 10 µM): 48%
COc1ccc(S(=O)(=O)N(CC(=O)NO)CC(C)C)cc1 — inhibition (MMP9 Q279R; enzyme activity; inhibitor; 1 nM): 27%
COc1ccc(S(=O)(=O)N2CCCCC2)cc1C — inhibition (EDNRB; ligand displacement; radioligand; 10 µM): < 30%
CC(C)C[C@H](NC(=O)[C@H]1O[C@@H]1C(=O)O)C(=O)NCCCCN=C(N)N — inhibition (CTSV; enzyme activity; inhibitor; 5 nM): 17%
C[C@H](C(=O)N[C@H]1COc2ccccc2[C@@H]1S(C)(=O)=O)c1ccc(F)cc1 — inhibition (MAOB; enzyme activity; inhibitor; 10 µM): 11%
CCOC(=O)c1ccc(OC(=O)CCCCCNC(=N)N)cc1 — inhibition (CTSV; enzyme activity; inhibitor; 10 µM): 3%
O=c1ccoc2ccc(OCCCCN3CCCCC3)cc12 — inhibition (MAOB; enzyme activity; inhibitor; fluorescence; 10 µM): 63%
